Results taken from article PMC9635392 (International Journal of Nanomedicine, 2022).
Structures can show the parent of a compound that is named as a salt.

Key:
[1] = test system: PLC/PRF/5 hepatocellular carcinoma cells; experiment: MTT cytotoxicity assay; format: cell-based, Human
Outline: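 PLC/PRF/5 cells grown in DMEM with 10% FBS and penicillin/streptomycin at 37°C, 5% CO2. Seeded at 7×10^3 cells/well in triplicate and left 24 h. Treated 24 h or 48 h with test compound (DMSO stock diluted in DMEM) or nanoparticle formulations (DMEM-suspended, sonicated 10 min). MTT added for 3 h, formazan dissolved in isopropanol, A570 read. Untreated cells set at 100%. IC50 from curve fitting.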

[2] = test system: Swiss albino mice; experiment: In vivo biodistribution study; details: 5 mg/kg intravenously

Q: Which results are given for CNC(=O)c1cc(Oc2ccc(NC(=O)Nc3ccc(Cl)c(C(F)(F)F)c3)cc2)ccn1 [SRFT, Sorafenib tosylate]?
A: IC50 ([1]; Homo sapiens, PLC-PRF-5): 6 to 8 µM; cytotoxicity ([1]; PLC/PRF/5, 4–12 µM, 24 h and 48 h): concentration-dependent cytotoxicity; sorafenib distribution liver vs kidneys, first hour ([2]; 1 h): accumulated in the kidneys was higher compared to liver; sorafenib distribution liver vs kidneys at 48 h ([2]; 48 h): in kidneys at 48 h was higher than in the liver
